Test [1] addresses Protein smoothened (Mus musculus) (UniProt P56726). Nature of the test: Inhibition of Smo in mouse C3H10T1/2 cells assessed as inhibition of human Shh-induced cell differentiation after 48 hrs by alkaline phosphatase reporter assay relative to cyclopamine. Conditions: C3H 10T1/2. It counts as cell-based. The procedure, abridged:
(§1)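 Murine mesenchymal C3H10T1/2 cells were induced to differentiate with Shh protein. Differentiation was read as alkaline phosphatase expression, quantified with fluorescent substrates. Uninduced cells served as baseline. IC50 was taken from dose–response curves.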
A general note: A reporter such as luciferase makes a cellular process visible.

Test [2] has the same target. Conditions: C3H 10T1/2, 55.5 to 4500 nM.
The target is the same in test [3]. Nature of the test: Inhibition of Smo in mouse Ptch-deficient MEF cells assessed as inhibition of Shh-induced Gli-responsive betagalactosidase activity after 30 hrs by BetaGLo assay in presence of SAG. It counts as cell-based. The procedure, abridged: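 Ptch-/- MEF β-gal reporter cells were given an inhibitor dose range together with 20 nM SAG. β-Gal activity was read, with untreated cells and 100 nM KAAD-cyclopamine-treated cells as reference levels.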

The target is the same in test [4]. Nature of the test: Inhibition of Smo in mouse Ptch-deficient MEF cells assessed as inhibition of Shh-induced Gli1 transcriptional activity in presence of SAG. It counts as cell-based.
The subject of test [5] is C3H 10T1/2. Nature of the test: Effect on purmorphamine-induced Gli1 transcription in mouse C3H10T1/2 cells at 55.5 to 4500 nM by qPCR analysis. In kind it is functional, cell-based. (In general: In qPCR the cycle at which signal appears reflects the starting amount.)
Test [6] has as its target Protein smoothened (Mus musculus) (UniProt P56726). Nature of the test: Inhibition of Smo in mouse C3H10T1/2 cells assessed as inhibition of human Shh-induced Gli1 transcriptional activity after 48 hrs by RT-PCR analysis in presence of SAG. It counts as cell-based. The conditions noted are these: C3H 10T1/2.
Test [7] deals with C3H 10T1/2. Nature of the test: Effect on purmorphamine-induced Gli1 transcription in mouse C3H10T1/2 cells at 103 to 25000 nM by qPCR analysis. It counts as functional, cell-based.
Test [8] has as its target Sonic hedgehog protein (Homo sapiens) (UniProt Q15465). Nature of the test: Inhibition of human Shh-induced mouse C3H10T1/2 cell differentiation after 48 hrs by alkaline phosphatase reporter assay relative to cyclopamine. The conditions noted are these: C3H 10T1/2. The procedure, abridged: as §1
Test [9] concerns C3H 10T1/2. Nature of the test: Effect on SAG-induced Gli1 transcription in mouse C3H10T1/2 cells at 103 to 25000 nM by qPCR analysis. It counts as functional, cell-based. An outline of the steps:
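Double-titration (Schild-type) design in murine mesenchymal C3H10T1/2 cells. Gli1 expression is induced by a series of SAG concentrations, each combined with several inhibitor concentrations. Gli1 mRNA is quantified by real-time qPCR with Actb as internal control. SAG dose–response curves are compared across inhibitor levels for shifts and for the maximal induction.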

Test [10] concerns the target T1, Protein smoothened (Mus musculus, UniProt P56726). Nature of the test: Inhibition of Smo in mouse C3H10T1/2 cells assessed as inhibition of human Shh-induced Gli1 transcriptional activity after 48 hrs by RT-PCR analysis. It counts as cell-based, C3H 10T1/2. An outline of the steps:
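Murine mesenchymal C3H10T1/2 cells were activated with Shh protein and exposed to inhibitor. Gli1 mRNA was quantified by real-time qPCR, normalised to Actb as internal control, and IC50 was taken from dose–response curves.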

The target of test [11] is Protein smoothened (Mus musculus) (UniProt P56726). Nature of the test: Inhibition of Smo in mouse C3H10T1/2 cells assessed as inhibition of human Shh-induced Gli1 transcriptional activity after 48 hrs by RT-PCR analysis relative to cyclopamine. In kind it is cell-based. The conditions noted are these: C3H 10T1/2.
Chain of Protein smoothened (Mus musculus) (P56726 whole entry): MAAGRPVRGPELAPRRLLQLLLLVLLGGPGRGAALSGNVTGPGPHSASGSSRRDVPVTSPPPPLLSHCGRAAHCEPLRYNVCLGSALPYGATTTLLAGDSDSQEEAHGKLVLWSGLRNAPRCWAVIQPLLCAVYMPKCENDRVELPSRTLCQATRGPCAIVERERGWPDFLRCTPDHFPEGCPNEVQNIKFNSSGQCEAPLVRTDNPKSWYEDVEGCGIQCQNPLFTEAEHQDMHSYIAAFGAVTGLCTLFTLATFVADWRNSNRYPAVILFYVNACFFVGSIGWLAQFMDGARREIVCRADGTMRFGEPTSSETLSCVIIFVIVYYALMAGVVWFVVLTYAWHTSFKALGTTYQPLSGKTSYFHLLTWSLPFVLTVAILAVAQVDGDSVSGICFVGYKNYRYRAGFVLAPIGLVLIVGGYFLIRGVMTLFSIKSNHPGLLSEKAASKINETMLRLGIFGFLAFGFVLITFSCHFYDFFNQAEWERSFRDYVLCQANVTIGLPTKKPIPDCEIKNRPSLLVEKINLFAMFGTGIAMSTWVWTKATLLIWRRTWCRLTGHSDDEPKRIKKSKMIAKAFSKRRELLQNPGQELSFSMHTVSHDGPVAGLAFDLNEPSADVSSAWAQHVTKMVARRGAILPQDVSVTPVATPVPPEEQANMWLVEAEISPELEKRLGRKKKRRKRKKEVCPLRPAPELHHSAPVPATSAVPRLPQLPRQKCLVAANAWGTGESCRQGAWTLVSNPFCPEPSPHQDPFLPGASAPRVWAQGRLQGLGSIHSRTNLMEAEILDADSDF
For test [12] the target is unchanged. Nature of the test: Competitive inhibition of Smo in mouse C3H10T1/2 cells assessed as inhibition of purmorphamine-induced Gli1 transcriptional activity at 309 to 25000 nM by qPCR analysis. In kind it is cell-based. The conditions noted are these: C3H 10T1/2.
Test [13] has as its target T1, Protein smoothened. Nature of the test: Inhibition of Smo in mouse Ptch-deficient MEF cells assessed as inhibition of Shh-induced Gli-responsive betagalactosidase activity after 30 hrs by BetaGLo assay. In kind it is cell-based.
Test [14] concerns the target Protein smoothened (Mus musculus) (UniProt P56726). The conditions noted are these: C3H 10T1/2, at 103 to 25000 nM.
The target of test [15] is T1, Protein smoothened. Nature of the test: Inhibition of Smo in mouse Ptch-deficient MEF cells assessed as inhibition of Shh-induced Gli1 transcriptional activity. In kind it is cell-based.
For test [16], the target named is Protein smoothened (Mus musculus) (UniProt P56726). Nature of the test: Ratio of IC50 for Smo in mouse C3H10T1/2 cells assessed as inhibition of human Shh-induced Gli1 transcriptional activity in presence of SAG to IC50 for Smo in mouse C3H10T1/2 cells assessed as inhibition of human Shh-induced Gli1 transcriptional activity. It counts as cell-based. Conditions: C3H 10T1/2.

Test [17] shares this target. Nature of the test: Competitive inhibition of Smo in mouse C3H10T1/2 cells assessed as inhibition of purmorphamine-induced Gli1 transcriptional activity at 103 to 25000 nM by qPCR analysis. In kind it is cell-based. Conditions: C3H 10T1/2.

Active and inactive are the calls of the source. The calls are words filed in the database; no cut-off is given here.

T1 sequence (P56726 whole entry): as above
Chain of Sonic hedgehog protein (Homo sapiens) (Q15465 24-197 limits assumed): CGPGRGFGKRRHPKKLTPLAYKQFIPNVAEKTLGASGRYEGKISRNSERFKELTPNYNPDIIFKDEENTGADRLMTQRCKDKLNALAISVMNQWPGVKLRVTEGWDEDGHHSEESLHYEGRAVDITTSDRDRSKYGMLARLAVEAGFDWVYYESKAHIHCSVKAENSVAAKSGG

With `C[C@H]1NC(=O)[C@H](CC(=O)NCc2ccc(Cl)cc2)C/C=C/CCC(=O)O[C@@H]1c1ccccc1`, in test [1], the Imax was found to be 69%.
For `C[C@H]1[C@@H](c2ccccc2)OC(=O)CCCCC[C@@H](CC(=O)NCc2ccc(Cl)cc2)C(=O)N1C`, the Imax in test [1] is 59%.
Consider `CC1=C2C[C@H]3[C@@H](CC=C4C[C@@H](O)CC[C@@]43C)[C@@H]2CC[C@]12O[C@@H]1C[C@H](C)CN[C@H]1[C@H]2C`, for which the inhibition result in test [2] is “Active”. The inhibition entry in test [3], in test [4] and in [6] was “inactive” throughout. The result in test [5] was inactive.
Take `CC(C)(C)OC(=O)C[C@@H]1C/C=C/CCC(=O)N[C@H](c2ccccc2)COC1=O`: the Imax in test [1] was 60%.
`C[C@@H]1NC(=O)[C@H](CC(=O)NCc2ccc(Cl)cc2)C/C=C/CCC(=O)O[C@@H]1c1ccccc1`: in [1], the Imax was 77%.
The same measure, in the same setting: then `C[C@H]1[C@@H](c2ccccc2)OC(=O)CC/C=C/C[C@@H](CC(=O)NCc2ccc(Cl)cc2)C(=O)N1C`, with 78%.
Same read-out and setting: then `O=C(C[C@@H]1C/C=C/CCC(=O)N[C@@H]2c3ccccc3C[C@@H]2OC1=O)NCc1ccc(Cl)cc1`, with 40%.
For the compound `O=C(C[C@@H]1C/C=C/CCC(=O)N[C@H](c2ccc(F)cc2)COC1=O)NCc1ccc(Cl)cc1`, the Imax in test [1] is 90%.
For the compound `O=C(C[C@@H]1C/C=C/CCC(=O)O[C@H](c2ccccc2)CNC1=O)NCc1cccc(Cl)c1`, the Imax in test [1] was found to be 50%.
In the case of `O=C(C[C@@H]1C/C=C/CCC(=O)O[C@H](c2ccccc2)CNC1=O)NCc1ccc(Cl)cc1`, the result in test [7] and in [9] was inactive. In [8], the Imax was 47%.
For the compound `O=C(C[C@@H]1C/C=C/CCC(=O)N[C@H](c2ccccc2)COC1=O)NCc1ccc(Cl)cc1`, the Imax in [1] turned out to be 86%.
Still for that read-out and setting: then `O=C(C[C@@H]1C/C=C/CCC(=O)O[C@H](c2ccccc2)CNC1=O)NCCCC(F)(F)F`, with 28%.
On to `O=C(C[C@@H]1C/C=C/CCC(=O)N[C@H](c2ccc(Cl)cn2)COC1=O)NCc1ccc(Cl)cc1`, for which, in [10], the IC50 turned out to be 4.3 µM. For the same compound, the Imax in test [11] was found to be 85%.
With `O=C(CN1C/C=C/CCC(=O)N[C@H](c2ccccc2)COC1=O)NCc1ccc(Cl)cc1`, the Imax in [1] came out at 47%.
For the compound `CC(C)N[C@H]1C/C=C/C[C@@H](CC(=O)NCc2ccc(Cl)cc2)C(=O)NC[C@@H](c2ccccc2)OC1=O`, the Imax in [1] turned out to be 41%.
For the compound `O=C(C[C@@H]1C/C=C/CCC(=O)OC[C@@H]2CCCN2C1=O)NCc1ccc(Cl)cc1`, the Imax in [1] worked out at 77%.
As to `O=C(C[C@@H]1C/C=C/CCC(=O)N[C@@H](c2ccccc2)COC1=O)NCc1ccc(Cl)cc1`, in [1], the Imax turned out to be 95%.
As to `O=C(C[C@@H]1C/C=C/CCC(=O)N[C@H](C2CCCCC2)COC1=O)NCc1ccc(Cl)cc1`, the Imax in test [1] was found to be 75%.
On the same count and under the same terms, then `CCCC[C@@H]1COC(=O)[C@H](CC(=O)NCc2ccc(Cl)cc2)C/C=C/CCC(=O)N1`, with 53%; and `C[C@H]1C/C=C\C[C@@H](CC(=O)NCc2ccc(Cl)cc2)C(=O)OC[C@@H](c2ccccc2)NC1=O`, with 97%.
`CC(C)[C@@H]1COC(=O)[C@H](CC(=O)NCc2ccc(Cl)cc2)C/C=C/CCC(=O)N1`: the Imax in test [1] came to 54%.
As to `O=C(C[C@@H]1C/C=C/CCC(=O)N[C@H](Cc2ccccc2)COC1=O)NCc1ccc(Cl)cc1`, the inhibition entry in test [3], in test [4] and in test [6] was “inactive” throughout. Moreover, the inhibition entry in test [12] and in test [14] was “Active” in each case. Moreover, the half-maximal inhibitory concentration (IC50) in [13] amounted to 8.1 µM; in test [15], 8.8 µM. In addition, in test [1], the Imax came out at 90%. Further, in [16], the Ratio IC50 was found to be 18.
As for `O=C(C[C@@H]1C/C=C/C[C@H](Cc2ccccc2)C(=O)N[C@H](c2ccccc2)COC1=O)NCc1ccc(Cl)cc1`, in test [1], the Imax was determined as 106%.
Take `CN1C[C@@H](c2ccccc2)OC(=O)CC/C=C/C[C@@H](Cc2ccc(Cl)cc2)C1=O`: the Imax in test [1] was found to be 104%.
In the case of `O=C(C[C@@H]1C/C=C/CCC(=O)N[C@H](c2ccc(Cl)cc2)COC1=O)NCc1ccc(Cl)cc1`, the inhibition result in [17] and in [14] was “Active” in each case. Besides, the inhibition entry in test [3], in [4] and in [6] was “inactive” in each case. For the same compound, the IC50 in test [10] is 0.4 µM; in [13] it was 2 µM; in test [15], 3.5 µM. The Imax was 105% in [1] and 100% in test [11]. In addition, the Ratio IC50 in [16] amounted to 32.
For `C[C@H]1C/C=C/C[C@@H](CC(=O)NCc2ccc(Cl)cc2)C(=O)OC[C@@H](c2ccccc2)NC1=O`, the Imax in [1] stood at 78%.

The IC50 is the concentration at which inhibition is half-maximal.

Source of the values: ChEMBL document CHEMBL2150854, “Macrocyclic Hedgehog Pathway Inhibitors: Optimization of Cellular Activity and Mode of Action Studies” (ACS Med Chem Lett, 2012).
